Test [1] relates to Mycobacterium tuberculosis. Put plainly: Activity at Mycobacterium tuberculosis beta lactamase BlaC expressed in Escherichia coli assessed as ratio of Kcat to Km by spectrophotometric method. In outline: (§1)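 BlaC produced in E. coli, purified by Ni-NTA affinity and size-exclusion chromatography. Carbapenem hydrolysis followed spectrophotometrically in 100 mM MES buffer, pH 6.4, at 20 °C. Direct determination of kcat and Km for substrates with Km above 10 μM. For the other compounds, kcat and Km were obtained by competition against the reporter substrate nitrocefin.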

In test [2] the test system is Mycobacterium tuberculosis. Nature of the test: Inhibition of Mycobacterium tuberculosis LdtMt1 expressed in Escherichia coli assessed as efficiency of acylation reaction by measuring ratio of K2 to Kapp by stopped-flow spectrofluorimetric method. In outline: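 His-tagged LdtMt1 expressed in E. coli and purified by Ni2+-NTA affinity, then by size-exclusion chromatography in 100 mM sodium phosphate pH 6.4 with 300 mM NaCl. Inactivation kinetics measured by stopped-flow spectrofluorimetry in 100 mM sodium phosphate, pH 6.0, at 10 °C. k1, k2 and k2/Kapp were calculated from the fluorescence kinetics.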

For test [3], the system named is Mycobacterium tuberculosis. Put plainly: Activity at Mycobacterium tuberculosis beta lactamase BlaC expressed in Escherichia coli by spectrophotometric method. The method, boiled down: as §1

We go through 14 compounds from ChEMBL document CHEMBL3797045, “Routes of Synthesis of Carbapenems for Optimizing Both the Inactivation of L,D-Transpeptidase LdtMt1 of Mycobacterium tuberculosis and the Stability toward Hydrolysis by β-Lactamase BlaC” (J Med Chem, 2016).

Turning to `CCSC1=C(C(=O)O)N2C(=O)[C@H]([C@@H](C)O)[C@H]2[C@H]1C`, the kcat/Km in test [1] came to 3700 M⁻¹ s⁻¹. In addition, the Ratio in test [2] is 10800 M⁻¹ s⁻¹. In addition, in test [3], the Km is 11 µM.
With `C[C@@H](O)[C@H]1C(=O)N2C(C(=O)O)=C(S[C@@H]3CN[C@H](CNS(N)(=O)=O)C3)[C@H](C)[C@H]12`, in test [1], the kcat/Km came out at 1500 M⁻¹ s⁻¹. Besides, the Ratio in test [2] amounted to 1500 M⁻¹ s⁻¹. The Michaelis-Menten constant (Km) in test [3] was found to be 0.46 µM.
For the compound `CCSC1=C(C(=O)O)N2C(=O)[C@H]([C@@H](C)OC(=O)c3ccccc3)[C@H]2[C@H]1C`, the kcat/Km in test [1] was 1500 M⁻¹ s⁻¹. The Ratio in test [2] was 3800 M⁻¹ s⁻¹. For the same compound, the Km in test [3] worked out at 1.2 µM.
In the case of `C[C@@H](O)[C@H]1C(=O)N2C(C(=O)O)=C(SCCc3cn(-c4cccc(C(=O)O)c4)nn3)[C@H](C)[C@H]12`, in test [1], the kcat/Km turned out to be 13000 M⁻¹ s⁻¹. In test [2], the Ratio is 36000 M⁻¹ s⁻¹. The Km in test [3] came to 19 µM.
For `C[C@@H](O)[C@H]1C(=O)N2C(C(=O)O)=C(SCCc3cn(-c4ccccc4)nn3)[C@H](C)[C@H]12`, in that order: 2100 M⁻¹ s⁻¹, 26000 M⁻¹ s⁻¹ and 0.31 µM.
For the compound `C[C@@H](O)[C@H]1C(=O)N2C(C(=O)O)=C(S[C@@H]3CN[C@H](C(=O)N(C)C)C3)[C@H](C)[C@H]12`, the kcat/Km in test [1] stood at 1000 M⁻¹ s⁻¹. Moreover, in test [2], the Ratio came out at 1300 M⁻¹ s⁻¹. Besides, the Km in test [3] is 0.92 µM.
With `C[C@@H](O)[C@H]1C(=O)N2C(C(=O)O)=C(SCCc3cn(CCCCC(=O)O)nn3)[C@H](C)[C@H]12`, in test [1], the kcat/Km stood at 5700 M⁻¹ s⁻¹. Also, in test [2], the Ratio stood at 9600 M⁻¹ s⁻¹. Besides, in test [3], the Km stood at 56 µM.
On to `C[C@@H](O)[C@H]1C(=O)N2C(C(=O)O)=C(SCCc3ccccc3)[C@H](C)[C@H]12`, for which the kcat/Km in test [1] is 360 M⁻¹ s⁻¹. In addition, the Ratio in test [2] came to 39000 M⁻¹ s⁻¹. Further, the Km in test [3] turned out to be 1.5 µM.
Consider `CCSC1=C(C(=O)O)N2C(=O)[C@H]([C@@H](C)OC(=O)c3c(F)c(F)c(F)c(F)c3F)[C@H]2[C@H]1C`, for which, in test [1], the kcat/Km is 840 M⁻¹ s⁻¹. The Ratio in test [2] stood at 25000 M⁻¹ s⁻¹. Also, the Km in test [3] came to 1.4 µM.
For `C[C@@H](O)[C@H]1C(=O)N2C(C(=O)O)=C(SCCc3cn(-c4ccccc4C(=O)O)nn3)[C@H](C)[C@H]12`, the kcat/Km in test [1] is 300 M⁻¹ s⁻¹. Also, the Ratio in test [2] is 26000 M⁻¹ s⁻¹. Moreover, the Km in test [3] was 3.3 µM.
As for `C[C@@H](O)[C@H]1C(=O)N2C(C(=O)O)=C(SCCc3cn(CCc4c[nH]c5ccccc45)nn3)[C@H](C)[C@H]12`, the kcat/Km in test [1] stood at 2000 M⁻¹ s⁻¹. Further, the Ratio in test [2] came out at 28000 M⁻¹ s⁻¹. Further, in test [3], the Km is 0.17 µM.
For `C[C@@H](O)[C@H]1C(=O)N2C(C(=O)O)=C(S[C@@H]3CN[C@H](C(=O)Nc4cccc(C(=O)O)c4)C3)[C@H](C)[C@H]12` the same measures were 330 M⁻¹ s⁻¹, 23000 M⁻¹ s⁻¹ and 4.8 µM.
With `C[C@@H](O)[C@H]1C(=O)N2C(C(=O)O)=C(SCCN)[C@H](C)[C@H]12`, in test [1], the specificity constant (kcat/Km) was determined as 320 M⁻¹ s⁻¹. Moreover, in test [2], the Ratio amounted to 3600 M⁻¹ s⁻¹. Further, in test [3], the Km turned out to be 3.5 µM.
Turning to `CC(c1ccc(C(=O)O)cc1)n1cc(CCSC2=C(C(=O)O)N3C(=O)[C@H]([C@@H](C)O)[C@H]3[C@H]2C)nn1` (some centres not stated), the kcat/Km in test [1] turned out to be 3200 M⁻¹ s⁻¹. The Ratio in test [2] was found to be 29000 M⁻¹ s⁻¹. For the same compound, the Km in test [3] was 47 µM.

As usually defined, the kcat/Km is the turnover number divided by the Michaelis constant. As usually defined, the Km is the substrate concentration at which the rate is half of its maximum.
